test: Toxicity liver stage against HepG2, at 10uM; type: cell-based; parameters: test concentration 10 uM, cell line HepG2-A16-CD81EGFP; conditions: human, HepG2-A16-CD81EGFP cells; read-out: INHIBITION
Outline: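 Uninfected HepG2-A16-CD81EGFP cells, 3 × 10^3 per well, 1536-well, plated on prespotted compound at 10 μM final, parasite-free screening media added to match infected plates; puromycin 10 μM positive, DMSO 0.5% negative; run in parallel with 48 h PbLuc assay at 37 °C, 5% CO2; viability by CellTiter-Glo luminescence, normalized to controls.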

| SMILES | cytotoxicity at 10 µM [%] |
| --- | --- |
| CC1Cn2c(nc3c2c(=O)[nH]c(=O)n3C)O1 (stereo unspecified) | 1.26 |
| CC(C)(C)OCC1CN(Cc2cccs2)S(=O)(=O)c2cnccc2O1 (stereo unspecified) | 2.89 |
| CN1C[C@H](O)[C@]2(CCN(C(=O)NCc3ccccc3)C2)S1(=O)=O | 4.53 |
| CCCC(O)CN1CCC(=O)N(CC2CC2)Cc2cc3c(cc21)OCO3 (stereo unspecified) | -1.89 |
| O=C(O)Cn1ccc(=O)c2ccc(Cl)cc21 | -7.76 |
| COCC(=O)N(Cc1ccc2cc[nH]c2c1)C1CC1 | -5.54 |
| CC(C)n1cc(C(=O)NC2CCS(=O)(=O)C2)c2ccccc2c1=O (stereo unspecified) | 1.85 |
| CC(C)c1sc(Cl)nc1C(=O)N1CCN(Cc2ccccc2)CC1 | -2.7 |
| CCCc1noc(C2CC(=O)N(Cc3ccccc3)C2)n1 (stereo unspecified) | -2.62 |
| C[C@@H]1CN(C(=O)c2ccccc2F)C[C@]12CCN(CCN(C)C)C2=O | 3 |
| Cc1nc([C@H]2C[C@@H]3CCN(Cc4cnn(C)c4)C[C@H]3O2)sc1C | -1.96 |
| CC(C)c1cc2c(O)nc(CSCC(=O)NCc3ccccn3)nc2s1 | -5.29 |
| COc1cc(Cl)c(C)cc1-n1nnc(C(=O)O)c1C | -8.29 |
| COc1cc2ncn(CC(=O)NCCCN(C)C)c(=O)c2cc1OC | 10 |
| O=C1CC(c2ccccc2)c2c(n3ccsc3nc2=O)N1 (stereo unspecified) | -4.74 |
| O=C(c1ccc(Cl)cc1)N1CCCn2nnc(Cn3cccn3)c2C1 | -10.3 |
| CCn1ccc(-c2cc(C(=O)O)n3nc(C(F)(F)F)c(Br)c3n2)n1 | -1.47 |
| Clc1cccc(-n2cnnn2)c1N1CCCC1 | 9.35 |
| Cc1nn(C)c2c(N3CCN(C(=O)c4ccccc4)CC3)ncnc12 | 10.9 |
| CC1(c2[nH]ncc2C(N)=O)CCN(S(=O)(=O)c2ccccc2)CC1 | -1.29 |
| CN1CCN(c2nc(O)cc(Cc3ccccc3F)n2)CC1 | -5.08 |
| CCN1CCN(c2nc(O)cc(Cc3ccccc3F)n2)CC1 | -1.83 |
| Cc1nc2cc(C(=O)N3CCn4c(nnc4C4CC4)C3)ccc2s1 | -1.41 |

| SMILES | cytotoxicity at 10 µM [%] |
| --- | --- |
| C[C@]12CCCCN(C(=O)c3ccccn3)[C@H]1CCCC(=O)N2 | -20.1 |
| Cc1n[nH]c(C)c1-c1cnc(C2CCN(S(C)(=O)=O)CC2)cn1 | -1.57 |
| CNc1cc(C)nc(C2CN(Cc3cncs3)CCO2)c1 (stereo unspecified) | -12.3 |
| Cc1cc(-c2cnc(NC3CCCC3)nc2-c2ccc(C)o2)on1 | -22.4 |
| CC(=O)N1CCCC1c1cncc(Oc2ccc(F)cc2)n1 (stereo unspecified) | -15.8 |
| Cc1ccc(C(=O)N2CCOC(c3nc(-c4ncccn4)no3)C2)cc1 (stereo unspecified) | -19.9 |
| CC(C)(C)C(=O)N1CCC(c2nc(O)cc(-c3ccncc3)n2)CC1 | -22 |
| O=C(CCCc1ccccn1)Nc1cccc(N2CCCNC2=O)c1 | 1.94 |
| O=C(NCCc1nncn1C1CC1)C1(Cc2ccccc2)CCC1 | 7.87 |
| CNS(=O)(=O)c1cccc(CNCc2ccsc2)c1 | -2.54 |
| COc1ccccc1CCNC(=O)CNCC1CN(C)CCO1 (stereo unspecified) | 1.49 |
| CC(C)(CNC(=O)Nc1cccc(-c2cccs2)c1)C(N)=O | -9.99 |
| COCCN1CCC(NC(=O)NCC2(c3cccc(F)c3)CC2)C1 (stereo unspecified) | 5.59 |
| CCOCC(=O)Nc1ccc(-n2ccc(C(N)=O)n2)cc1 | -5.27 |
| CN(c1ccc2ccccc2c1)S(=O)(=O)c1cc(C(=O)O)cs1 | 1.2 |
| Cc1ccc(-c2cc(CN3CCc4cnc(C)nc4C3)on2)cc1 | 4.88 |
| N#Cc1ccc(C(=O)NCC2(N3CCOCC3)CCCC2)nc1 | 8.96 |
| CN(Cc1ccc(Br)s1)Cn1nc(-c2ccccc2)oc1=O | 4.86 |
| CN(C(=O)CNc1ccc(C#N)cc1)C1CCN(c2ccccn2)CC1 | 18.7 |
| COCCN(CCOC)C(=O)c1cccc(Cn2nc(C)cc2C)c1 | -8.22 |
| Cc1ccc(C(=O)NCC2CCN(C)c3ccccc32)c(=O)[nH]1 (stereo unspecified) | 12.6 |
| COCc1nn(Cc2ccc(Cl)s2)c(=O)o1 | 1.97 |
| COC(=O)N1CCC(NC(=O)CC(C)CCc2ccccc2)CC1 (stereo unspecified) | 4.6 |

| SMILES | cytotoxicity at 10 µM [%] |
| --- | --- |
| CCC(CC)c1cc(CNC(=O)N2CCOCC2CC)on1 (stereo unspecified) | -5.59 |
| O=C1CN(Cc2nnc(-c3ccc(Br)cc3)o2)CCN1 | 2.55 |
| NC(=O)CCOc1nc(-c2ccccc2Cl)no1 | -1.64 |
| CCOCCCC(=O)NCc1cn2cc(Br)ccc2n1 | 2.73 |
| CCc1cc(NCc2ccccc2CN2CCCC2)n2ncnc2n1 | 5.42 |
| CCCN1CCN(C(=O)c2scnc2C)CC1 | -0.73 |
| O=C(NCCCOCC1CC1)Nc1cccnc1N1CCOCC1 | 5.55 |
| CC(Oc1ccccc1C(F)(F)F)C(=O)NCC(N)=O (stereo unspecified) | -8.38 |
| Cc1nc2ccccc2n1Cc1cc(C(=O)NC2CCOC2)no1 (stereo unspecified) | 4.45 |
| Cc1ccc(CNC(=O)CC2C(=O)NCCN2Cc2ccccc2C)s1 (stereo unspecified) | -7.98 |
| COc1ccc2c(c1)OCC(Cc1ccnc(N)n1)C2 (stereo unspecified) | -0.651 |
| CN(C)Cc1ccccc1CN(C)C(=O)c1ccoc1 | -11.8 |
| O=C(NC1CC(=O)N(C2Cc3ccccc3C2)C1)c1ccoc1 (stereo unspecified) | -2.4 |
| Cc1ccc2[nH]c(-c3cn(C4CCNCC4)nn3)nc2c1C | -4.92 |
| COC(=O)[C@@H](Nc1nc(C2CCCC2)nc2c1cnn2C)[C@@H](C)O | -50 |
| COc1cccc(N2CCN(Cc3nccc(OC)c3OC)CC2=O)c1 | 3.63 |
| COCCN(Cc1ccccc1Cl)C(=O)c1c(C)cc(C)[nH]c1=O | -5.6 |
| Cc1ccc(Oc2ncccc2CNC2CCCCC2)cn1 | -8.59 |
| CCSCCC(=O)N1CCc2[nH]nc(COc3ccccc3)c2C1 | -2.19 |
| O=C(Cc1cc(F)cc(Cl)c1)N[C@@H]1CCNC[C@H]1O | -3.66 |
| CCCn1cc(C(=O)NC(CC(=O)O)c2ccco2)c(C)n1 (stereo unspecified) | -61.4 |
| Cc1cccn2cc(C(=O)N3CCCN(CC4CC4)C(C(C)C)C3)nc12 (stereo unspecified) | 1.46 |
| O=C(C1CCC1)N1CCc2[nH]cnc2C12CCN(C1CCOCC1)CC2 | -2.4 |

| SMILES | cytotoxicity at 10 µM [%] |
| --- | --- |
| Cc1cc(CN(C)C(=O)C2CCC(=O)N(CC3CCCCC3)C2)n[nH]1 (stereo unspecified) | 1.85 |
| Cc1nccn1C1(C(=O)O)CCN(Cc2ccc3nsnc3c2)CC1 | -4.97 |
| O=C(NCC(F)(F)F)C1CCC(=O)N(C2CCCC2)C1 (stereo unspecified) | -8.77 |
| CCNC(=O)[C@@H]1C[C@@H](N)CN1C(=O)Cc1cc(C)ccc1C | 1.87 |
| CN(C)c1nc(NCc2ccccc2Cn2cccn2)ncc1F | 54.4 |
| CC(C)c1cc(C(F)(F)F)n2nc(CCC(=O)O)nc2n1 | 5.97 |
| COc1cccc(OC)c1C(=O)N1CCN(c2ccccc2F)CC1 | -5.22 |
| Cc1cncc(C2CCCN(C(=O)c3c[nH]c(=O)[nH]c3=O)C2)n1 (stereo unspecified) | 1.92 |
| CCc1nc2n(n1)CC(NCc1cnn(-c3ccccc3)n1)CC2 (stereo unspecified) | -3.01 |
| Cc1nc(C2CCCN(C(=O)c3cc4c(s3)CCCC4)C2)no1 (stereo unspecified) | -7.03 |
| Cc1nn(C)c(Cl)c1C1CCCN1Cc1cccc(C(N)=O)c1 (stereo unspecified) | -6.22 |
| Cc1cc(NC(=O)c2ccc(-n3ncc(C#N)c3N)cc2)n(C)n1 | -0.0414 |
| Cc1nc(CN(C)C2CCN(CCc3cnn(C)c3)C2)no1 (stereo unspecified) | 3.63 |
| CC(Cn1cccn1)NC(=O)NCc1cccnc1OC(C)C (stereo unspecified) | -9.44 |
| CCc1nc(C2CCCN2C(=O)c2csc(COC)n2)no1 (stereo unspecified) | 1.04 |
| CC(Cn1cccn1)NCC(=O)NCCc1cccs1 (stereo unspecified) | -12.7 |
| Cc1nc(C2CCCN(C(=O)COCCc3ccccc3)C2)no1 (stereo unspecified) | -11.1 |
| Cc1cnn(CC2CN(CC(=O)NCc3ccco3)CCO2)c1 (stereo unspecified) | -1.43 |
| O=C(CN1CCOC(Cn2cccn2)C1)NCc1ccccn1 (stereo unspecified) | -6.73 |
| CC(=O)N1CCN(C(=O)NCCc2ccc(Cl)s2)CC1 | -11.6 |
| CCOc1cccc(C(=O)N2CCC(c3n[nH]c(C4CC4)n3)CC2)c1 | -16.8 |
| CCc1ncncc1C(=O)N1CCN(Cc2c(C)noc2C)CC1 | -13.8 |
| Cc1nc(C)n(CC2CCCN2CC(=O)Nc2cc(C(C)C)no2)n1 (stereo unspecified) | -0.292 |

| SMILES | cytotoxicity at 10 µM [%] |
| --- | --- |
| CN(CCc1ccc(F)cc1)Cc1nc2c(cnn2C)c(=O)[nH]1 | -1.69 |
| Cc1cc(C)n(C2CN(CC(=O)NCC(C)(C)N3CCOCC3)C2)n1 | -3.42 |
| Cn1cc(N2CCCC(NCc3cccc4c3OCCCO4)C2)cn1 (stereo unspecified) | -8.58 |
| CCc1nc(C2CCCN2C(=O)CCCn2cccn2)no1 (stereo unspecified) | -13.1 |
| CCN1CC(C(=O)NCc2ccccc2-n2cccn2)CC1=O (stereo unspecified) | 3.2 |
| Cc1n[nH]c(C2CN(C(=O)c3cc(C4CC4)[nH]n3)CCO2)n1 (stereo unspecified) | 0.192 |
| CCC(=O)NCCCn1c(-c2cccnc2C)cc2cccnc21 | 3.84 |
| Cc1cc(Oc2ccccc2F)nc(C2CCCCN2)n1 (stereo unspecified) | 8.44 |
| Cc1cccc(CN2CCCCC23CCNC3)n1 (stereo unspecified) | 1.49 |
| Cn1cc(C(=O)N2CC[C@@H]3[C@@H]2CCN3Cc2cccnc2)cn1 | 3.06 |
| CCN1C[C@@H]2[C@@H](OC)CCN(C(=O)Cc3ccsc3)[C@@H]2C1 | 0.11 |
| Cc1ccc2c(n1)N(CCN(C)C)CCN(C(=O)c1ccc[nH]1)C2 | 6.59 |
| CCN(C)c1ncnc2c1CCN(Cc1csc(C)n1)CC2 | -1.13 |
| Cn1cnc2c1C(COCC1CC1)CN(C(=O)Cc1ccsc1)C2 (stereo unspecified) | -2.67 |
| CCC12CN3CC(CC)(CN(C1)C3c1[nH]c(=O)[nH]c(=O)c1C)C2=O (stereo unspecified) | 12.5 |
| CCc1nnc2n1CCN(C=C1NN=C(c3occc3C)O1)C2 | -10 |
| O=c1cc(CN2CC[C@@H]3CC[C@H](C2)N3)c2cccc3c2n1CCC3 | 9.64 |
| O=C1C[C@@H]2CC[C@H](CN1)N2C(=O)CCc1ccccc1 | -0.0739 |
| O=C1C[C@@H]2CC[C@H](CN1)N2C(=O)Cc1ccsc1 | 1.6 |
